pKi: −log10 of the molar value.
Tests used:
[1] = Drug metabolism in human liver microsomes assessed as drug recovery pre-incubated at 37 degC for 5 mins before NADPH addition and measured after 30 mins by LC/MS/MS method; type: ADME, microsome; settings: read-out: Drug recovery
[2] = Drug metabolism in rat liver microsomes assessed as metabolic turnover rate per 0.125 mg/ml protein pre-incubated at 37 degC for 5 mins before NADPH addition and measured after 30 mins by LC/MS/MS method; type: ADME, microsome; settings: 0.5 h
[3] = Drug metabolism in human liver microsomes assessed as drug recovery pre-incubated at 37 degC for 5 mins measured after 30 mins in absence of NADPH by LC/MS/MS method; type: ADME, microsome; settings: read-out: Drug recovery
[4] = Half life in rat liver microsomes pre-incubated at 37 degC for 5 mins before NADPH addition and measured after 30 mins by LC/MS/MS method; type: ADME, microsome
[5] = AUC (0 to t) in Wistar rat at 3 mg/kg, iv after 0.25 to 24 hrs by LC/MS/MS method; type: ADME, organism-based; set-up: time upper 24 hr, dose 3 mg/kg, time lower 0.25 hr, route intravenous; settings: in vivo
Procedure, shortened: (§1)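 Male Wistar rats were given a single intravenous dose. The vehicle was NMP 10%, PEG-300 15%, and 0.1M ammonium acetate buffer q.s. (pH 3). Plasma concentration–time profiles were used to derive AUC0-t, Vss, clearance (mL/min/kg) and t1/2.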

[6] = Drug metabolism in mouse liver microsomes assessed as drug recovery pre-incubated at 37 degC for 5 mins measured after 30 mins in absence of NADPH by LC/MS/MS method; type: ADME, microsome; settings: read-out: Drug recovery
[7] = Clearance in Wistar rat at 3 mg/kg, iv after 0.25 to 24 hrs by LC/MS/MS method; type: ADME, organism-based; settings: in vivo; procedure, shortened: as §1
[8] = Drug metabolism in rat liver microsomes assessed as drug recovery pre-incubated at 37 degC for 5 mins measured after 30 mins in absence of NADPH by LC/MS/MS method; type: ADME, microsome; settings: read-out: Drug recovery
[9] = Drug metabolism in rat liver microsomes assessed as drug recovery pre-incubated at 37 degC for 5 mins before NADPH addition and measured after 30 mins by LC/MS/MS method; type: ADME, microsome; settings: read-out: Drug recovery
[10] = Volume of distribution at steady state in Wistar rat at 3 mg/kg, iv after 0.25 to 24 hrs by LC/MS/MS method; type: ADME, organism-based; settings: in vivo, read-out: Vdss; procedure, shortened: as §1
[11] = Half life in mouse liver microsomes pre-incubated at 37 degC for 5 mins before NADPH addition and measured after 30 mins by LC/MS/MS method; type: ADME, microsome
[12] = Drug metabolism in human liver microsomes assessed as metabolic turnover rate per 0.125 mg/ml protein pre-incubated at 37 degC for 5 mins before NADPH addition and measured after 30 mins by LC/MS/MS method; type: ADME, microsome; settings: 0.5 h
[13] = Drug metabolism in mouse liver microsomes assessed as metabolic turnover rate per 0.125 mg/ml protein pre-incubated at 37 degC for 5 mins before NADPH addition and measured after 30 mins by LC/MS/MS method; type: ADME, microsome; settings: 0.5 h
[14] = Half life in Wistar rat at 3 mg/kg, iv after 0.25 to 24 hrs by LC/MS/MS method; type: ADME, organism-based; settings: in vivo; procedure, shortened: as §1
Adenosine deaminase = biological target: T1, Adenosine deaminase (Bos taurus, UniProt P56658); test: Inhibition of bovine adenosine deaminase pre-incubated for 5 mins before adenosine addition; settings: for pKi: read-out: Ki
T1 sequence (P56658 whole entry): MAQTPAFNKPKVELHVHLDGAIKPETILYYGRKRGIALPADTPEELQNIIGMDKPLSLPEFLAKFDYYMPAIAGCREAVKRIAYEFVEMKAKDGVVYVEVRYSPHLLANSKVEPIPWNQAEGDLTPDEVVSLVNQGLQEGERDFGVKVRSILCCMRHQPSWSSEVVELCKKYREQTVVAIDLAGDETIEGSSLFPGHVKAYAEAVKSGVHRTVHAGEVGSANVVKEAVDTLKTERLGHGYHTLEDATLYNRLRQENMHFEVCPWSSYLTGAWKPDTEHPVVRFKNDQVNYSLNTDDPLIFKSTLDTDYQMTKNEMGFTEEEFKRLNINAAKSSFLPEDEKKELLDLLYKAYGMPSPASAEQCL

[15] = Half life in human liver microsomes pre-incubated at 37 degC for 5 mins before NADPH addition and measured after 30 mins by LC/MS/MS method; type: ADME, microsome
[16] = Drug metabolism in mouse liver microsomes assessed as drug recovery pre-incubated at 37 degC for 5 mins before NADPH addition and measured after 30 mins by LC/MS/MS method; type: ADME, microsome; settings: read-out: Drug recovery

remaining at 0.5 h [1] [%] | Drug metabolism [2] [nmol/min/mg] | remaining at 0.5 h [3] [%] | half-life [4] [min] | remaining at 0.5 h [6] [%] | remaining at 0.5 h [8] [%] | remaining at 0.5 h [9] [%] | half-life [11] [min] | Drug metabolism [12] [nmol/min/mg] | Drug metabolism [13] [nmol/min/mg] | pKi (Adenosine deaminase) | half-life [15] [min] | remaining at 0.5 h [16] [%] | Structure (SMILES) | further results
99 | < 0.04 | 95 | > 30 | 94 | 93 | 93 | > 30 | < 0.04 | 0.04 | 8.28 | > 30 | 85 | C[C@H](O)[C@@H](CCc1ccc(C(F)(F)F)cc1)n1cnc2c(N)ncnc21 | AUC(0-t) [5]: 2.21 µM·h; clearance [7]: 59 mL/min/kg; Vd [10]: 7.01 L/kg; half-life [14]: 133 min
83 | 0.05 | 89 | > 100 | 100 | 100 | 83 | 25 | 0.05 | 0.22 | 7.60 | > 100 | 43 | C[C@H](O)[C@@H](CSc1cccc(C(F)(F)F)c1)n1cnc2c(N)ncnc21 | –
– | – | – | – | – | – | – | – | – | – | – | – | – | C[C@H](O)[C@@H](CCc1ccc(C(F)(F)F)cc1)n1ncc2c(N)ncnc21 | Ki (Adenosine deaminase): Not Active
90 | < 0.04 | 92 | > 30 | 96 | 100 | 91 | > 30 | < 0.04 | < 0.04 | 8.57 | > 30 | 100 | CNC(=O)c1cccc(CC[C@H]([C@H](C)O)n2cnc3c(N)ncnc32)c1 | –
– | – | – | – | – | – | – | – | – | – | 7.16 | – | – | CC(C)(O)[C@@H](CCc1ccc(C(F)(F)F)cc1)n1cnc2c(N)ncnc21 | –
– | – | – | – | – | – | – | – | – | – | 8.74 | – | – | C[C@H](O)[C@@H](CCc1cccc(C(=O)NC2CCCC2)c1)n1cnc2c(N)ncnc21 | –
80 | 0.04 | 95 | > 30 | 89 | 91 | 86 | > 30 | 0.06 | 0.08 | 8.96 | > 30 | 74 | C[C@H](O)[C@@H](CCc1cccc(C(F)(F)F)c1)n1cnc2c(N)ncnc21 | AUC(0-t) [5]: 1.61 µM·h; clearance [7]: 85 mL/min/kg; Vd [10]: 1.88 L/kg; half-life [14]: < 30 min
– | – | – | – | – | – | – | – | – | – | – | – | – | C[C@H](O)[C@@H](CCc1cccc(C(F)(F)F)c1)n1ccc2c(N)ncnc21 | Ki (Adenosine deaminase): Not Active
– | – | – | – | – | – | – | – | – | – | 8.21 | – | – | C[C@H](O)[C@@H](CCc1ccccc1C(F)(F)F)n1cnc2c(N)ncnc21 | –
68 | < 0.04 | 65 | > 30 | 100 | 99 | 96 | > 30 | 0.1 | 0.04 | 8.66 | > 30 | 88 | COC(=O)c1cccc(CC[C@H]([C@H](C)O)n2cnc3c(N)ncnc32)c1 | –
– | – | – | – | – | – | – | – | – | – | 6.87 | – | – | C[C@H](O)[C@@H](CSc1ccccc1)n1cnc2c(N)ncnc21 | –
– | – | – | – | – | – | – | – | – | – | 8.66 | – | – | C[C@H](O)[C@@H](CCc1cccc(C(=O)N2CCCC2)c1)n1cnc2c(N)ncnc21 | –
71 | < 0.04 | 94 | > 30 | 94 | 85 | 90 | > 30 | 0.09 | 0.16 | 8.72 | > 30 | 57 | C[C@H](O)[C@@H](CCc1cccc(-c2cnccn2)c1)n1cnc2c(N)ncnc21 | –
– | – | – | – | – | – | – | – | – | – | – | – | – | CC(=O)[C@@H](CCc1ccc(C(F)(F)F)cc1)n1cnc2c(N)ncnc21 | Ki (Adenosine deaminase): Not Active
– | – | – | – | – | – | – | – | – | – | 8.34 | – | – | C[C@H](O)[C@@H](CCc1cccc(CO)c1)n1cnc2c(N)ncnc21 | –
76 | 0.15 | 95 | > 30 | 90 | 95 | 58 | > 30 | 0.07 | 0.11 | 8.68 | > 30 | 64 | CCc1ccc(CC[C@H]([C@H](C)O)n2cnc3c(N)ncnc32)s1 | –
94 | 0.04 | 85 | > 30 | 94 | 97 | 86 | > 30 | < 0.04 | < 0.04 | 7.27 | > 30 | 100 | CCCCSC[C@H]([C@H](C)O)n1cnc2c(N)ncnc21 | –
84 | 0.09 | 100 | > 30 | 92 | 91 | 76 | > 30 | 0.05 | 0.1 | 8.59 | > 30 | 65 | C[C@H](O)[C@@H](CCc1cccc(-c2nccs2)c1)n1cnc2c(N)ncnc21 | –
– | – | – | – | – | – | – | – | – | – | 8.74 | – | – | C[C@H](O)[C@@H](CCc1cccc(C(=O)N(C)C)c1)n1cnc2c(N)ncnc21 | –
– | – | – | – | – | – | – | – | – | – | – | – | – | C[C@H](O)[C@@H](CCc1ccc(C(F)(F)F)cc1)n1ccc2c(N)ncnc21 | Ki (Adenosine deaminase): Not Active
– | – | – | – | – | – | – | – | – | – | 7.31 | – | – | Cc1cccc(SC[C@H]([C@H](C)O)n2cnc3c(N)ncnc32)c1 | –
– | – | – | – | – | – | – | – | – | – | 8.54 | – | – | C[C@H](O)[C@@H](CCc1cccc(C(N)=O)c1)n1cnc2c(N)ncnc21 | –
– | – | – | – | – | – | – | – | – | – | 7.18 | – | – | Cc1ccccc1SC[C@H]([C@H](C)O)n1cnc2c(N)ncnc21 | –
– | – | – | – | – | – | – | – | – | – | 8.80 | – | – | C[C@H](O)[C@@H](CCc1cccc(F)c1)n1cnc2c(N)ncnc21 | –
– | – | – | – | – | – | – | – | – | – | – | – | – | C[C@H](O)[C@@H](CCc1cccc(C(F)(F)F)c1)n1ncc2c(N)ncnc21 | Ki (Adenosine deaminase): Not Active
– | – | – | – | – | – | – | – | – | – | 7.54 | – | – | C[C@H](O)[C@@H](CCc1ccc(C(F)(F)F)cc1)n1cnc(C(N)=O)c1 | –
– | – | – | – | – | – | – | – | – | – | 9.22 | – | – | C[C@H](O)[C@@H](CCc1cccc(Br)c1)n1cnc2c(N)ncnc21 | –
65 | 0.44 | 83 | 13 | 92 | 94 | 19 | > 30 | 0.11 | 0.07 | 8.72 | > 30 | 77 | C[C@H](O)[C@@H](CCC1CCCCC1)n1cnc2c(N)ncnc21 | –
82 | 0.12 | 91 | > 30 | 100 | 100 | 64 | > 30 | 0.06 | 0.15 | 8.64 | > 30 | 58 | C[C@H](O)[C@@H](CCc1cccc(-c2ccccn2)c1)n1cnc2c(N)ncnc21 | –
– | – | – | – | – | – | – | – | – | – | 7.28 | – | – | C[C@H](O)[C@@H](CCc1cccc(C(=O)O)c1)n1cnc2c(N)ncnc21 | –

Source: ChEMBL document CHEMBL4177582, “Modifications of flexible nonyl chain and nucleobase head group of (+)-erythro-9-(2's-hydroxy-3's-nonyl)adenine [(+)-EHNA] as adenosine deaminase inhibitors” (Bioorg Med Chem, 2017)
